Inconclusive results are not listed.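 Rule for the calls, unless noted: active = growth inhibition above 25% in both replicates, a cutoff set 3 SD above the mean; inconclusive = above 25% in only one replicate; inactive = the rest.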
How the values were obtained:
[1] = S. cerevisiae growth inhibition in permissive medium (OD615), pilot counter-assay for S. cerevisiae lifespan shortening project, permissive growth control (AID 705); conditions: OD615, 24 h, at 10 µM, active compounds read high
Summary of the method: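 System: S. cerevisiae with engineered DeaD lifespan system / Measured by: absorbance (optical density) at 615 nm / Read-out: reduction in yeast growth (OD615) / Times: 4 h cell pre-growth, 24 h exposure at 30 °C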

[2] = S. cerevisiae growth inhibition in restrictive medium, OD615, pilot screen, restrictive growth control, yeast lifespan reduction project (AID 706;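 active = growth inhibition above a set limit, 3 SD over mean compound inhibition, in both replicates, cut at about 43% in these data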;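 note: modified DeaD lifespan yeast strain shifted to restrictive glucose medium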); conditions: OD615, 48 h, at 10 µM, active compounds read high
Summary of the method: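 System: Engineered S. cerevisiae DeaD strain | Buffer or medium: Glucose-based CSMM-D restrictive medium | Schedule: 4 h pre-incubation, 48 h exposure at 30 °C | Technique: Optical density at 615 nm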

[3] = doxorubicin toxicity protection in MRP-1 cells – H69AR cells, CellTiter-Glo, duplicate, MRP-1 activator project, pilot screen (AID 807;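 active = viability increase at or above a cutoff of the median across tested compounds plus 3 SD, cut at about 8.5% in these data, passing the limit was not always enough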;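 note: compound pretreatment 18-22 h then 72 h combined with doxorubicin; 0% = doxorubicin alone and 100% = vehicle without doxorubicin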); conditions: H69AR viability with doxorubicin, CellTiter-Glo luminescence; at 10 µM; active compounds read high
[4] = viability of HCT116 without oncogenic beta-catenin – human colon tumor cells, pilot screen (AID 823;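 active = cell viability at or below a set limit in both duplicate runs, the limit being the all-compound median minus 4 SD, cut at about 23% in these data, passing the limit was not always enough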;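 note: 0% = wells killed by 20 µM Hyamine and 100% = untreated DMSO cell wells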); conditions: HCT116 beta-catenin knockout viability, CellTiter-Glo, 60 h; at 10 µM; active compounds read low
[5] = viability of PTEN-null HCT116 cells – cell-based, HCT116 clonal line, CellTiter-Glo, pilot screen (AID 824;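 active = viability at or below 27.92% in each of two runs, the all-compound median minus 4 SD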;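 note: 0% = 20 µM Hyamine control and 100% = vehicle cell control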); conditions: HCT116 PTEN-deleted viability, 60 h, at 10 µM, active compounds read low
[6] = RAM pathway blockade in budding yeast – dse1pr::URA3 reporter, 5-FOA selection, pilot screen (AID 869;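 active = inhibition over a set limit, the all-compound mean plus 3 SD, in both replicate runs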;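 note: 0% = DMSO wells with no growth and 100% = 10 µM 1-NA-PP1 with full growth; RAM network block rescues cells from 5-FOA so hits raise OD615 growth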); conditions: S. cerevisiae dse1pr::URA3 5-FOA growth, OD615, 2 d; at 10 µM; active compounds read high; strain carries analog-sensitive mutant Cbk1 kinase
[7] = RAM signaling pathway blockade in yeast – S. cerevisiae, Pdr1DBD-CYC8 efflux-inhibited sensitized strain, primary screen (AID 1298;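 active = RAM network inhibition above 8.4% in each of two replicates, 3 SD over the compound average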;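 note: 0% = DMSO untreated cells without growth and 100% = 10 µM 1-NA-PP1 full growth; higher means more yeast growth rescued from 5-FOA killing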); conditions: S. cerevisiae cbk1-as DSE1-URA3 strain, 5-FOA growth OD615, 2 d; at 50 µM; active compounds read high

O=C(CCC1CC(=O)Nc2ccccc21)NCc1cccnc1 (stereo not given)
inactive: growth inhibition [1] -10.7% | growth inhibition [2] -2.23% | viability increase [3] -1.06% | viability [4] 102% | viability [5] 90.5% | inhibition [6] 1.1% | RAM network inhibition [7] 12.5%

Cc1ccc(N(C(C)C(=O)O)S(=O)(=O)c2c(C)[nH]c(=O)[nH]c2=O)cc1 (stereo not given)
inactive: growth inhibition [1] 1.15% | growth inhibition [2] 11.8% | viability increase [3] -0.92% | viability [4] 102% | viability [5] 94.5% | inhibition [6] 0.555% | RAM network inhibition [7] -0.47%

O=C(CCN1CCN(CCO)CC1)Nc1ccc(F)c(F)c1
inactive: growth inhibition [1] -1.65% | growth inhibition [2] -3.58% | viability increase [3] -2.29% | viability [4] 104% | viability [5] 101% | inhibition [6] 0.265% | RAM network inhibition [7] 2.01%

O=C(CCn1c(=O)sc2ccccc21)NCc1ccccc1
inactive: growth inhibition [1] 4.34% | growth inhibition [2] -2.52% | viability increase [3] -0.79% | viability [4] 107% | viability [5] 105% | inhibition [6] 2% | RAM network inhibition [7] 2.7%

COc1ccc(-c2nnc(SCC(=O)Nc3cc(F)ccc3C)o2)cc1
inactive: growth inhibition [1] -4.83% | growth inhibition [2] 4.39% | viability increase [3] 1.69% | viability [4] 101% | viability [5] 97.6% | inhibition [6] 2.44% | RAM network inhibition [7] 0.58%

CNC(=O)C1CC(=O)N(c2ccc(C)cc2)C1 (stereo not given)
inactive: growth inhibition [1] -11.6% | growth inhibition [2] -11.4% | viability increase [3] 0.85% | viability [4] 98.5% | viability [5] 102% | inhibition [6] 0.395% | RAM network inhibition [7] 2.24%

Cc1c(Br)cc(C(=O)N2CCCC2)c(C)c1C
inactive: growth inhibition [1] -12.7% | growth inhibition [2] -11.1% | viability increase [3] -2.86% | viability [4] 102% | viability [5] 98.9% | inhibition [6] 0.205% | RAM network inhibition [7] 3.08%

CC(C)CC(=O)Nc1ccc2oc(-c3cccnc3)nc2c1
inactive: growth inhibition [1] 2.48% | growth inhibition [2] 2.53% | viability increase [3] -1.73% | viability [4] 100% | viability [5] 94% | inhibition [6] 1.53% | RAM network inhibition [7] -0.72%

C=C(C)CSc1nc2c(cc1C#N)CCC2
inactive: growth inhibition [1] 9.43% | growth inhibition [2] 21.6% | viability increase [3] 1.11% | viability [4] 99.4% | viability [5] 99.1% | inhibition [6] 2.3% | RAM network inhibition [7] 1.58%

COc1cccc(C2(O)CCN(C(=O)c3cccs3)CC2)c1
inactive: growth inhibition [1] -9.43% | growth inhibition [2] 6.06% | viability increase [3] 0.71% | viability [4] 91.5% | viability [5] 97% | inhibition [6] 1.58% | RAM network inhibition [7] 5.17%

COc1cc2c(C(=O)NCc3ccccn3)cn(CC(C)C)c(=O)c2cc1OC
inactive: growth inhibition [1] -6.14% | growth inhibition [2] -28.3% | viability increase [3] -3.77% | viability [4] 104% | viability [5] 92.4% | inhibition [6] 1.55% | RAM network inhibition [7] 1.16%

c1ccc(OCCSc2ncnc3nc[nH]c23)cc1
inactive: growth inhibition [1] 3.62% | growth inhibition [2] 15.4% | viability increase [3] -0.26% | viability [4] 93.3% | viability [5] 87.4% | inhibition [6] 1.73% | RAM network inhibition [7] 3.23%

CCOC(=O)c1c(NC(C)=O)no[n+]1[O-]
inactive: growth inhibition [1] -14.2% | growth inhibition [2] -12.3% | viability increase [3] -2.24% | viability [4] 104% | viability [5] 97.1% | inhibition [6] 0.795% | RAM network inhibition [7] 5.03%

CC(C)(C)c1ccc(S(=O)(=O)N2CCCCC2C(=O)NCc2ccccn2)cc1 (stereo not given)
inactive: growth inhibition [1] -24.9% | growth inhibition [2] -29% | viability increase [3] -2.34% | viability [4] 93% | viability [5] 84.6% | inhibition [6] 0.13% | RAM network inhibition [7] 5.71%

Cn1c(NCCO)nc2c(c1=O)C1(CCCCC1)Cc1ccccc1-2
inactive: growth inhibition [1] -13.2% | growth inhibition [2] -9.4% | viability increase [3] -2.31% | viability [4] 84% | viability [5] 76% | inhibition [6] 2.31% | RAM network inhibition [7] 5%

— PubChem BioAssay
